Measurements: ChEMBL document CHEMBL1255425, “Mutant APH(2'')-IIa enzymes with increased activity against amikacin and isepamicin” (2010)
In brackets after ≈: the same amount, converted by molar mass.

How the values were obtained:
[1] = system: Escherichia coli; assay: Antibacterial activity against Escherichia coli JM83 harboring pHF022 containing aminoglycoside 2''-2a N196D mutant by broth microdilution method; type: functional
Summary of the method: (§1)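 MICs by CLSI broth microdilution in Mueller-Hinton II broth; inoculum 5 × 10^5 CFU/ml; plates read after 20 h at 35°C. Host E. coli JM83 carrying pHF022 (empty or with cloned wild-type or mutant aph(2″)-IIa gene between NdeI and HindIII). Values are averages of at least three independent experiments.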

[2] = system: Escherichia coli; assay: Antibacterial activity against Escherichia coli JM83 harboring pHF022 containing aminoglycoside 2''-2a phosphotransferase R92H mutant by broth microdilution method; type: functional; summary of the method: as §1
[3] = system: Escherichia coli; assay: Antibacterial activity against Escherichia coli JM83 harboring pHF022 containing aminoglycoside 2''-2a D268N mutant by broth microdilution method; type: functional; summary of the method: as §1
[4] = system: Escherichia coli; assay: Antibacterial activity against Escherichia coli JM83 harboring pHF022 containing aminoglycoside 2''-2a phosphotransferase N196D/D268N mutant by broth microdilution method; type: functional; summary of the method: as §1
[5] = system: Escherichia coli; assay: Antibacterial activity against Escherichia coli JM83 harboring empty pHF022 vector by broth microdilution method; type: functional; summary of the method: as §1
[6] = system: Escherichia coli; assay: Antibacterial activity against Escherichia coli JM83 harboring pHF022 containing aminoglycoside 2''-2a phosphotransferase R92H/D268N mutant by broth microdilution method; type: functional; summary of the method: as §1
[7] = system: Escherichia coli; assay: Antibacterial activity against Escherichia coli JM83 producing aminoglycoside 2''-2a phosphotransferase by broth microdilution method; type: functional; summary of the method: as §1
[8] = Ratio of Kcat to Km for Aminoglycoside […] 2a N196D/D268N mutant using ATP/GTP as second substrate by spectrophotometric assay
Summary of the method: (§2)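 Enzymes were expressed in E. coli BL21(DE3) and affinity-purified: gentamicin column for wild type and N196D/D268N, kanamycin column for R92H/D268N. Activity was read by continuous PK/LDH-coupled NADH assay in 100 mM HEPES pH 7.5, 10 mM MgCl2, 20 mM KCl, 2 mM PEP, 140 μM NADH, with 5 to 10 nM enzyme. ATP/GTP was varied with kanamycin A fixed at 10 μM. Values came from nonlinear Michaelis-Menten fits.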

[9] = Ratio of Kcat to Km for Aminoglycoside […] 2a using ATP/GTP as second substrate by spectrophotometric assay; summary of the method: as §2
[10] = Activity of Aminoglycoside […] 2a using ATP/GTP as second substrate by spectrophotometric assay; summary of the method: as §2
[11] = Ratio of Kcat to Km for Aminoglycoside […] 2a R92H/D268N mutant using ATP/GTP as second substrate by spectrophotometric assay; summary of the method: as §2
[12] = Activity of Aminoglycoside […] 2a N196D/D268N mutant using ATP/GTP as second substrate by spectrophotometric assay; summary of the method: as §2
[13] = Activity of Aminoglycoside […] 2a R92H/D268N mutant using ATP/GTP as second substrate by spectrophotometric assay; summary of the method: as §2

Row | Compound | MIC [1] | MIC [2] | MIC [3] | MIC [4] | MIC [5] | MIC [6] | MIC [7] | kcat/Km [8] | kcat/Km [9] | Km [10] | kcat [10] | kcat/Km [11] | Km [12] | kcat [12] | Km [13] | kcat [13]
1 | NC[C@H]1O[C@H](O[C@H]2[C@H](O)[C@@H](O[C@H]3O[C@H](CO)[C@@H](O)[C@H](N)[C@H]3O)[C@H](N)C[C@@H]2N)[C@H](N)[C@@H](O)[C@@H]1O [BEKANAMYCIN] | 64 mg/L (≈ 132 µM) | 64 mg/L (≈ 132 µM) | 64 mg/L (≈ 132 µM) | 64 mg/L (≈ 132 µM) | 1 mg/L (≈ 2.07 µM) | 64 mg/L (≈ 132 µM) | 64 mg/L (≈ 132 µM) | – | – | – | – | – | – | – | – | –
2 | Nc1ncnc2c1ncn2[C@@H]1O[C@H](COP(=O)(O)OP(=O)(O)OP(=O)(O)O)[C@@H](O)[C@H]1O | – | – | – | – | – | – | – | 2.2 ×10⁶ /M/s | 2.7 ×10⁶ /M/s | 16.3 µM | 43.3 s⁻¹ | 7.2 ×10⁵ /M/s | 5.6 µM | 12.1 s⁻¹ | 29.5 µM | 21.4 s⁻¹
3 | NC[C@H]1O[C@H](O[C@H]2[C@H](O)[C@@H](O[C@H]3O[C@H](CO)[C@@H](O)[C@H](N)[C@H]3O)[C@H](N)C[C@@H]2N)[C@H](N)C[C@@H]1O [TOBRAMYCIN] | 64 mg/L (≈ 137 µM) | 64 mg/L (≈ 137 µM) | 32 mg/L (≈ 68.4 µM) | 64 mg/L (≈ 137 µM) | 1 mg/L (≈ 2.14 µM) | 64 mg/L (≈ 137 µM) | 64 mg/L (≈ 137 µM) | > 1.7 ×10⁷ /M/s | 1.7 ×10⁷ /M/s | 1.5 µM | 26.1 s⁻¹ | > 2.7 ×10⁷ /M/s | < 1 µM | 16.6 s⁻¹ | < 1 µM | 26.7 s⁻¹
4 | CN[C@@H]1[C@@H](O)[C@@H](O[C@@H]2[C@@H](O)[C@H](O[C@H]3OC(CN)=CC[C@H]3N)[C@@H](N)C[C@H]2N)OC[C@]1(C)O [SISOMICIN] | 8 mg/L (≈ 17.9 µM) | 8 mg/L (≈ 17.9 µM) | 4 mg/L (≈ 8.94 µM) | 4 mg/L (≈ 8.94 µM) | 0.25 mg/L (≈ 0.559 µM) | 8 mg/L (≈ 17.9 µM) | 8 mg/L (≈ 17.9 µM) | – | – | – | – | – | – | – | – | –
5 | NC[C@@H]1O[C@@H](O[C@H]2[C@H](O)[C@@H](O[C@H]3O[C@H](CO)[C@@H](O)[C@H](N)[C@H]3O)[C@H](N)C[C@@H]2N)[C@@H](O)[C@H](O)[C@H]1O [KANAMYCIN A] | 256 mg/L (≈ 528 µM) | 256 mg/L (≈ 528 µM) | 256 mg/L (≈ 528 µM) | 256 mg/L (≈ 528 µM) | 2 mg/L (≈ 4.13 µM) | 256 mg/L (≈ 528 µM) | 256 mg/L (≈ 528 µM) | > 1.4 ×10⁷ /M/s | 2.2 ×10⁷ /M/s | 2.1 µM | 45.1 s⁻¹ | > 2 ×10⁷ /M/s | < 1 µM | 13.8 s⁻¹ | < 1 µM | 20.5 s⁻¹
6 | CN[C@@H]1[C@@H](O)[C@@H](O[C@@H]2[C@@H](O)[C@H](O[C@H]3O[C@H](C(C)O)[C@@H](O)[C@H](O)[C@H]3N)[C@@H](N)C[C@H]2N)OC[C@]1(C)O (single isomer, unassigned) [GENETICIN] | 512 mg/L (≈ 1030 µM) | 512 mg/L (≈ 1030 µM) | 512 mg/L (≈ 1030 µM) | 512 mg/L (≈ 1030 µM) | 2 mg/L (≈ 4.03 µM) | 512 mg/L (≈ 1030 µM) | 512 mg/L (≈ 1030 µM) | – | – | – | – | – | – | – | – | –
7 | NC[C@@H]1CC[C@@H](N)[C@@H](O[C@H]2[C@H](O)[C@@H](O[C@H]3O[C@H](CO)[C@@H](O)[C@H](N)[C@H]3O)[C@H](N)C[C@@H]2N)O1 [DIBEKACIN] | 64 mg/L (≈ 142 µM) | 64 mg/L (≈ 142 µM) | 32 mg/L (≈ 70.9 µM) | 64 mg/L (≈ 142 µM) | 0.5 mg/L (≈ 1.11 µM) | 64 mg/L (≈ 142 µM) | 64 mg/L (≈ 142 µM) | > 1.7 ×10⁷ /M/s | 1.4 ×10⁷ /M/s | 1.2 µM | 17.1 s⁻¹ | 2.3 ×10⁷ /M/s | < 1 µM | 16.9 s⁻¹ | 1.2 µM | 27.5 s⁻¹
8 | NCC[C@H](O)C(=O)N[C@@H]1C[C@H](N)[C@@H](O[C@H]2O[C@H](CN)[C@@H](O)[C@H](O)[C@H]2O)[C@H](O)[C@H]1O[C@H]1O[C@H](CO)[C@@H](O)[C@H](N)[C@H]1O [AMIKACIN] | 2 mg/L (≈ 3.42 µM) | 2 mg/L (≈ 3.42 µM) | 2 mg/L (≈ 3.42 µM) | 16 mg/L (≈ 27.3 µM) | 2 mg/L (≈ 3.42 µM) | 16 mg/L (≈ 27.3 µM) | 2 mg/L (≈ 3.42 µM) | 1 ×10⁶ /M/s | 1.3 ×10⁵ /M/s | 62.9 µM | 8.3 s⁻¹ | 9.4 ×10⁵ /M/s | 13.5 µM | 13.8 s⁻¹ | 23.7 µM | 22.3 s⁻¹
9 | Nc1nc(=O)c2ncn([C@@H]3O[C@H](COP(=O)(O)OP(=O)(O)OP(=O)(O)O)[C@@H](O)C3O)c2[nH]1 (single isomer, unassigned) | – | – | – | – | – | – | – | 6.5 ×10⁵ /M/s | 1.3 ×10⁵ /M/s | 70 µM | 9.4 s⁻¹ | 3.2 ×10⁵ /M/s | 16.2 µM | 10.6 s⁻¹ | 28.2 µM | 8.9 s⁻¹
10 | CCN[C@@H]1C[C@H](N)[C@@H](O[C@H]2OC(CN)=CC[C@H]2N)[C@H](O)[C@H]1O[C@H]1OC[C@](C)(O)[C@H](NC)[C@H]1O [NETILMICIN] | 8 mg/L (≈ 16.8 µM) | 16 mg/L (≈ 33.6 µM) | 4 mg/L (≈ 8.41 µM) | 8 mg/L (≈ 16.8 µM) | 0.25 mg/L (≈ 0.526 µM) | 8 mg/L (≈ 16.8 µM) | 8 mg/L (≈ 16.8 µM) | – | – | – | – | – | – | – | – | –
11 | CN[C@@H]1[C@@H](O)[C@@H](O[C@@H]2[C@@H](O)[C@H](O[C@H]3O[C@H](CN)[C@@H](O)[C@H](O)[C@H]3O)[C@@H](N)C[C@H]2NC(=O)[C@@H](O)CN)OC[C@]1(C)O [ISEPAMICIN] | 2 mg/L (≈ 3.51 µM) | 4 mg/L (≈ 7.02 µM) | 2 mg/L (≈ 3.51 µM) | 16 mg/L (≈ 28.1 µM) | 2 mg/L (≈ 3.51 µM) | 16 mg/L (≈ 28.1 µM) | 2 mg/L (≈ 3.51 µM) | 2 ×10⁶ /M/s | 4.4 ×10⁵ /M/s | 13.5 µM | 5.7 s⁻¹ | 2.3 ×10⁶ /M/s | 2 µM | 4.1 s⁻¹ | 1.2 µM | 2.8 s⁻¹
12 | GENTAMICIN | 16 mg/L | 16 mg/L | 16 mg/L | 16 mg/L | 0.25 mg/L | 16 mg/L | 16 mg/L | – | – | – | – | – | – | – | – | –
